Screening results: PubChem BioAssay, several laboratories
Autophagy HCS: autophagy modulation, high-content screen; MEF GFP-LC3 puncta imaging; test concentration mostly 10 µM; calls only at 10 µM (by protocol); 190,000 compounds, 0.98% hits; AID 463193;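 active means percentage of spot-positive cells more than 3 SD above its plate mean, without a fluorescence outlier flag or 80% toxicity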
ABCB1 inh: human ABCB1 inhibition, ABCG2 as counter-screen; CCRF-Adr cells, JC-1 efflux, flow cytometry; inhibition, % at 6.6 µM; 190,000 compounds, 0.067% hits; P08183; in the data active means inhibition above about 40%;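 further: higher value means more JC-1 retained so stronger ABCB1 efflux block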
ROMK primary: human ROMK K+ channel modulation, primary screen; P48048; Tet-inducible ROMK, thallium flux fluorescence; actives lie on both sides; B-score at 10 µM; 130,000 compounds, 2% hits; AID 1918;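 active means signal ratio slope over the read window, or its plate-corrected B-score, at least 3 SD from the plate mean, either direction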;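 further: B-score of the F/F0 ratio slope over 7 to 12 s after thallium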
Target sequence (P48048 whole entry, looked up): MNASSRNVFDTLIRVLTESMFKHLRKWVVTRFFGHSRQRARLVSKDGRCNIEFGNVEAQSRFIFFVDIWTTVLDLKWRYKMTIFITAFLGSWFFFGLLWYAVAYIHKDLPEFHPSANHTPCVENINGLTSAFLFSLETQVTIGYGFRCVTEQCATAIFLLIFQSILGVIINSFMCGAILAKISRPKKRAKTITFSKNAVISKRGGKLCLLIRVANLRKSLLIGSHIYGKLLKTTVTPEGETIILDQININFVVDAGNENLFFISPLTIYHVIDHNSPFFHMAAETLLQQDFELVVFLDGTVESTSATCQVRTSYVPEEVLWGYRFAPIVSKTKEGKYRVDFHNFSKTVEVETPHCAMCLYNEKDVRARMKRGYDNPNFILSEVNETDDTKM
ABCG2 inh: blocks JC-1 efflux by human ABCG2 transporter; AID 1325; inhibition, % at 6.6 µM; IgMXP3 cells, flow cytometry; 190,000 compounds, 0.1% hits; Q9UNQ0;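 active means inhibition above 80%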
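Test system: IgMXP3 (ABCG2) plus far-red-tagged CCRF-Adr (ABCB1) cells / Amount: 3 million cells/mL in well / Reagent: JC-1 transporter substrate / Timing: 10 min compound exposure, 25 °C / Signal: flow cytometry, 530 nm JC-1 signal / Read-out: percent efflux inhibition, scaled nicardipine 100% to DMSO 0% / Benchmarks: nicardipine as high control, DMSO as low control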
sdo1 growth: compounds rescuing growth of sdo1-depleted yeast, bone marrow failure model. S. cerevisiae sdo1-depleted JHY4D growth rescue, OD600 30 h; active compounds read high; pdr5 snq2 efflux-pump mutant strain. z-score at 10 µM. 140,000 compounds, 0.21% hits. AID 817;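 active means z-score above 3 at both the 24 hr and the 30 hr optical density reads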
Ins promoter up: MIN6 insulin promoter up-regulation | z-score at 5 µM | 190,000 compounds, 0.3% hits | MIN6 insulin promoter-GFP reporter, high-content imaging; active compounds read high;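 active means z-score above 3 at 5 µM with at least 500 cells counted in the well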
ROMK hit retest: human ROMK channel modulation, retest confirmation; normalized thallium flux (F/F0 slope) at 10 µM; AID 1917; ROMK thallium flux, fluorescence ratio; active compounds read low; shares compounds with ROMK primary; 3,000 compounds, 54% hits;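 active means Flux at 10 µM at least 3 SD below or above vehicle control mean in one or both replicates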
Large screens that a line does not name were inactive (follow-up assays come after a bar, where shown). Sampled rows, rich in hits. Any-hit rate of the full collection: about 2.3%.

O=c1[nH]c(CSc2nc3ccccc3[nH]2)nc2c1cnn2-c1ccccc1	ROMK primary -3.4 | ROMK hit retest 0.053
Cc1c(C(=O)OCC(C)C)[nH]c2c1C(=O)CC(c1ccco1)C2 (stereo not drawn)	none (no result: Autophagy HCS, ROMK primary, Ins promoter up)
Cc1cccc(N(Cc2cc3ccccc3[nH]c2=O)S(=O)(=O)c2ccccc2)c1	none (no result: ROMK primary)
CCCCc1ccc(S(=O)(=O)N2CCN(C(=O)c3ccco3)CC2)cc1	none
C#CCOCCOCCOCCNc1nc(N2CCN(C(=O)[C@H](Cc3cc4ccccc4[nH]3)n3cc([C@@H](N)Cc4ccc(O)cc4)nn3)CC2)nc(N2CCN(C(=O)[C@H](Cc3cc4ccccc4[nH]3)n3cc([C@@H](N)CC(C)C)nn3)CC2)n1	none (no result: Autophagy HCS, ABCB1 inh, ROMK primary, ABCG2 inh, sdo1 growth, Ins promoter up) | ROMK hit retest 0.045
CC1=CC(C)(C)N(S(=O)(=O)c2ccc(C)cc2)c2ccccc21	ROMK primary 3.2 | ROMK hit retest inactive
O=C(CS(=O)(=O)Cc1ccccc1)N1CCN(c2cccc(C(F)(F)F)c2)CC1	ROMK primary -3.2 | ROMK hit retest inconclusive
Cc1cc[n+](C(C)C(=O)c2ccc(-c3ccccc3)cc2)cc1 (stereo not drawn)	none (no result: sdo1 growth)
COc1ccc(CN2CCC(CO)(CCOc3ccccc3)CC2)c(OC)c1C	none (no result: sdo1 growth)
O=C1OC(/C=C/c2ccc(Cl)cc2Cl)=NC/1=C\c1cccs1	ROMK primary -2.9 (no result: Ins promoter up) | ROMK hit retest 0.059
CCn1c(SCC(=O)Nc2nc3ccc(OC)cc3s2)nc2c1c(=O)n(C)c(=O)n2C	none (no result: ROMK primary) | ROMK hit retest inconclusive
CC1=CC(C)(C)N(S(=O)(=O)c2ccc(F)cc2)c2ccc(C)cc21	none (no result: Ins promoter up)
COc1ccccc1NC(=O)CCN1C(=O)c2ccccc2S1(=O)=O	none (no result: sdo1 growth)
O=[N+]([O-])c1ccc(-c2ccc(/C=N/Nc3nc(NCc4ccccc4)nc(N4CCOCC4)n3)o2)cc1	Autophagy HCS active, ROMK primary -3.9 (no result: sdo1 growth, Ins promoter up) | ROMK hit retest 0.063
CC1CCN(c2nc3c(c(=O)[nH]c(=O)n3C)n2CC(C)CSc2nnnn2-c2ccccc2)CC1 (stereo not drawn)	none
COc1cc(C)c(-c2[nH]ncc2-c2csc(C)n2)c(O)c1	none
CCc1ccccc1NC1=CC(=O)CC(C)(C)C1	none (no result: sdo1 growth, Ins promoter up)
CCC(=O)c1ccc(Oc2ccc(C(=O)c3ccc(C)cc3)cc2[N+](=O)[O-])cc1	none
Cc1cccc(NC(=O)C2C3CCC4C(CCC32)C4(Cl)Cl)c1 (stereo not drawn)	none (no result: ROMK primary)
CCn1c(SCc2nc3ccccc3[nH]2)nnc1-c1ccccc1OC	none (no result: ROMK primary)
O=C(c1ccc([N+](=O)[O-])cc1)N(Cc1ccc(Br)cc1)N1C(=O)CCCC1=O	Autophagy HCS active, ROMK primary -7.3 | ROMK hit retest 0.037
CC1Cc2nc(SCC(=O)N3CCN(c4ccccc4)CC3)n(CCc3ccccc3)c(=O)c2S1 (stereo not drawn)	none (no result: Autophagy HCS, ROMK primary) | ROMK hit retest 0.064
CCn1c(C(=O)N2CCC(C(=O)N3CCN(c4ccccn4)CC3)CC2)cc2sccc21	none (no result: Autophagy HCS, ROMK primary) | ROMK hit retest inactive
CCOC(=O)N1CCN(C(=O)COc2cccc3c2CCN(Cc2cccc(C)c2)C3=O)CC1	none (no result: ROMK primary) | ROMK hit retest 0.064
CC(=O)Nc1ccc(S(=O)(=O)Nc2ccc(=O)n(Cc3ccc(Cl)c(Cl)c3)c2)cc1	none (no result: sdo1 growth)
O=C(O)c1cccc(NC2=C(Cl)C(=O)c3ccccc3C2=O)c1	none (no result: sdo1 growth) | ROMK hit retest 0.056
N#C/C(=C/c1cc(Br)cs1)C(=O)NCC1CCCO1 (stereo not drawn)	none (no result: ROMK primary) | ROMK hit retest 0.064
Cc1ccc(C(=O)N2CCN(S(=O)(=O)c3ccc(C)c([N+](=O)[O-])c3)C2)cc1	none (no result: sdo1 growth)
O/N=C/c1cc(Br)cc(Br)c1OCc1ccccc1	none (no result: Ins promoter up)
COc1ccc(OC)c(NC(=O)c2cccc(S(=O)(=O)N(Cc3ccccc3)c3ccccc3OC)c2)c1	none (no result: ROMK primary) | ROMK hit retest inactive
COc1ccccc1/C=N/NC(=O)COCC(=O)N/N=C/c1ccccc1OC	none (no result: sdo1 growth)
O=c1cc(-c2ccccc2[N+](=O)[O-])oc2ccccc12	ROMK primary 2.4 (no result: sdo1 growth) | ROMK hit retest inactive
CCCCCOc1ccc(Br)cc1CSC(=N)N	none (no result: ROMK primary) | ROMK hit retest 0.042
Oc1c(Br)cc(Br)cc1C=NCc1ccccc1	ROMK primary 3.9 (no result: sdo1 growth) | ROMK hit retest inconclusive
CC(C)(CO)NCc1cccc(OCc2ccc(Cl)cc2)c1	none
COc1ccc(CNc2nc3ccccc3n2C)c(OC)c1	ROMK primary -7.6 (no result: sdo1 growth) | ROMK hit retest inactive
O=[N+]([O-])c1ccc(Oc2c(F)c(F)nc(N3CCCC3)c2F)cc1	none
N#C/C(=C/c1ccncc1)c1nc2ccccc2s1	ROMK primary -3.5 (no result: sdo1 growth) | ROMK hit retest 0.053
O=C(NC(=S)NC1CCCC1)c1ccccc1Br	none
